Test results from ChEMBL document CHEMBL1240473, “Synthesis and bioassay of aminosulfonyl-1,3,4-oxadiazoles and their interconversion to 1,3,4-thiadiazoles” (2010).
Values after ≈ are worked out from the molar mass of the structure shown.

Columns and labels:
Format in all cases: functional
[1] = test system: Curvularia lunata; test: Antimicrobial activity against Curvularia lunata NCIM 716 at 200 ug/disk after 48 hrs by agar disc-diffusion method; conditions: NCIM 716, 48 h, read-out: DIZ
Procedure, shortened: (§1)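 Agar disc diffusion with NCIM strains. Sterile 6 mm filter-paper discs were moistened with compound in DMSO at 100 or 200 per disc and placed on agar plates pre-inoculated with each organism. Plates were incubated at 37 °C. Growth-inhibition zone diameter was read at 24 h for bacteria and 48 h for fungi.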

[2] = test system: Fusarium solani; test: Antimicrobial activity against Fusarium solani NCIM 1330 at 100 ug/disk after 48 hrs by agar disc-diffusion method; conditions: NCIM 1330, 48 h, read-out: DIZ; procedure, shortened: as §1
[3] = test system: Staphylococcus aureus; test: Antimicrobial activity against Staphylococcus aureus NCIM 5021 at 100 ug/disk after 24 hrs by agar disc-diffusion method; conditions: NCIM 5021, 24 h, read-out: DIZ; procedure, shortened: as §1
[4] = test system: Curvularia lunata; test: Antimicrobial activity against Curvularia lunata NCIM 716 at 100 ug/disk after 48 hrs by agar disc-diffusion method; conditions: NCIM 716, 48 h, read-out: DIZ; procedure, shortened: as §1
[5] = test system: Bacillus subtilis; test: Antimicrobial activity against Bacillus subtilis NCIM 2063 at 200 ug/disk after 24 hrs by agar disc-diffusion method; conditions: NCIM 2063, 24 h, read-out: DIZ; procedure, shortened: as §1
[6] = test system: Fusarium solani; test: Antimicrobial activity against Fusarium solani NCIM 1330 at 200 ug/disk after 48 hrs by agar disc-diffusion method; conditions: NCIM 1330, 48 h, read-out: DIZ; procedure, shortened: as §1
[7] = test system: Klebsiella pneumoniae; test: Antimicrobial activity against Klebsiella pneumoniae NCIM 2957 at 200 ug/disk after 24 hrs by agar disc-diffusion method; conditions: NCIM 2957, 24 h, read-out: DIZ; procedure, shortened: as §1
[8] = test system: Proteus vulgaris; test: Antimicrobial activity against Proteus vulgaris NCIM 2027 at 100 ug/disk after 24 hrs by agar disc-diffusion method; conditions: NCIM 2027, 24 h, read-out: DIZ
[9] = test system: Aspergillus niger; test: Antimicrobial activity against Aspergillus niger NCIM 596 at 200 ug/disk after 48 hrs by agar disc-diffusion method; conditions: NCIM 596, 48 h, read-out: DIZ; procedure, shortened: as §1
[10] = test system: Klebsiella pneumoniae; test: Antimicrobial activity against Klebsiella pneumoniae NCIM 2957 at 100 ug/disk after 24 hrs by agar disc-diffusion method; conditions: NCIM 2957, 24 h, read-out: DIZ; procedure, shortened: as §1
[11] = Antioxidant activity assessed as nitric oxide scavenging activity at 100 uM after 120 min by Griess assay
Procedure, shortened: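 Sodium nitroprusside (5 mM) in phosphate buffer pH 7.4 was incubated with test compound dissolved in dioxane/methanol at 25 °C for 120 min. A solvent-only control was run in parallel. Aliquots were mixed 1:1 with Griess reagent (1% sulfanilamide, 0.1% N-naphthylethylenediamine dihydrochloride, 2% o-phosphoric acid in water).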

[12] = test system: Radical scavenging activity; test: Antioxidant activity assessed as DPPH free radical scavenging activity at 100 uM after 20 mins
Procedure, shortened: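 Compound solutions were added to DPPH in dioxane/ethanol and kept at ambient temperature for 20 min, then absorbance was read at 517 nm. Percent inhibition = (A_control − A_sample)/A_control × 100, […].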

[13] = test system: Bacillus subtilis; test: Antimicrobial activity against Bacillus subtilis NCIM 2063 at 100 ug/disk after 24 hrs by agar disc-diffusion method; conditions: NCIM 2063, 24 h, read-out: DIZ; procedure, shortened: as §1
[14] = test system: Staphylococcus aureus; test: Antimicrobial activity against Staphylococcus aureus NCIM 5021 at 200 ug/disk after 24 hrs by agar disc-diffusion method; conditions: NCIM 5021, 24 h, read-out: DIZ; procedure, shortened: as §1
[15] = test system: Proteus vulgaris; test: Antimicrobial activity against Proteus vulgaris NCIM 2027 at 200 ug/disk after 24 hrs by agar disc-diffusion method; conditions: NCIM 2027, 24 h, read-out: DIZ
[16] = test system: Aspergillus niger; test: Antimicrobial activity against Aspergillus niger NCIM 596 at 100 ug/disk after 48 hrs by agar disc-diffusion method; conditions: NCIM 596, 48 h, read-out: DIZ; procedure, shortened: as §1
[17] = test system: Curvularia lunata; test: Antimicrobial activity against Curvularia lunata NCIM 716 after 48 hrs by microdilution susceptibility method; conditions: NCIM 716, 48 h
Procedure, shortened: (§2)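 Broth microdilution MIC with NCIM strains. Compounds and the references (chloramphenicol, antibacterial; ketoconazole, antifungal) were dissolved in DMSO at 800 and diluted two-fold from 400 down to 6.25. Wells were inoculated with the microbial suspension and incubated at 36 °C, 24 h for bacteria and 48 h for fungi. MIC was the lowest concentration with no visible growth.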

[18] = test system: Aspergillus niger; test: Antimicrobial activity against Aspergillus niger NCIM 596 after 48 hrs by microdilution susceptibility method; conditions: NCIM 596, 48 h; procedure, shortened: as §2
[19] = test system: Staphylococcus aureus; test: Antimicrobial activity against Staphylococcus aureus NCIM 5021 after 24 hrs by microdilution susceptibility method; conditions: NCIM 5021, 24 h; procedure, shortened: as §2
[20] = test system: Bacillus subtilis; test: Antimicrobial activity against Bacillus subtilis NCIM 2063 after 24 hrs by microdilution susceptibility method; conditions: NCIM 2063, 24 h; procedure, shortened: as §2
[21] = test system: Proteus vulgaris; test: Antimicrobial activity against Proteus vulgaris NCIM 2027 after 24 hrs by microdilution susceptibility method; conditions: NCIM 2027, 24 h
[22] = test system: Fusarium solani; test: Antimicrobial activity against Fusarium solani NCIM 1330 after 48 hrs by microdilution susceptibility method; conditions: NCIM 1330, 48 h; procedure, shortened: as §2
[23] = test system: Klebsiella pneumoniae; test: Antimicrobial activity against Klebsiella pneumoniae NCIM 2957 after 24 hrs by microdilution susceptibility method; conditions: NCIM 2957, 24 h; procedure, shortened: as §2

SMILES	zone of inhibition at 200 µg/disc [1] [mm]	zone of inhibition at 100 µg/disc [2] [mm]	zone of inhibition at 100 µg/disc [3] [mm]	zone of inhibition at 100 µg/disc [4] [mm]	zone of inhibition at 200 µg/disc [5] [mm]	zone of inhibition at 200 µg/disc [6] [mm]	zone of inhibition at 200 µg/disc [7] [mm]	zone of inhibition at 100 µg/disc [8] [mm]	zone of inhibition at 200 µg/disc [9] [mm]	zone of inhibition at 100 µg/disc [10] [mm]	Activity [11] [%]	Activity [12] [%]	zone of inhibition at 100 µg/disc [13] [mm]	zone of inhibition at 200 µg/disc [14] [mm]	zone of inhibition at 200 µg/disc [15] [mm]	zone of inhibition at 100 µg/disc [16] [mm]	further results
O=S(=O)(Cc1nnc(CS(=O)(=O)c2ccc(Cl)cc2)o1)Nc1ccc(Cl)cc1	18	17	13	14	14	19	13	13	18	11	69.4	71	12	15	14	16	–
O=S(=O)(Cc1nnc(CS(=O)(=O)c2ccc(Cl)cc2)s1)Nc1ccc(Cl)cc1	36	33	31	34	32	37	30	25	33	28	28.2	29.9	28	33	28	32	MIC [17]: 50 µg/mL (≈ 105 µM); MIC [18]: 50 µg/mL (≈ 105 µM); MIC [19]: 25 µg/mL (≈ 52.3 µM); MIC [20]: 25 µg/mL (≈ 52.3 µM); MIC [21]: 50 µg/mL (≈ 105 µM); MIC [22]: 50 µg/mL (≈ 105 µM); MIC [23]: 50 µg/mL (≈ 105 µM)
O=S(=O)(Cc1nnc(-c2ccc(Cl)cc2)o1)Nc1ccc(Cl)cc1	15	14	12	13	13	16	10	10	13	9	70.5	69.6	11	14	11	11	–
Cc1ccc(NS(=O)(=O)Cc2nnc(CS(=O)(=O)c3ccc(C)cc3)o2)cc1	17	14	12	15	13	18	12	10	15	10	57.2	58.6	11	15	12	13	–
O=S(=O)(Cc1nnc(-c2ccccc2)o1)Nc1ccccc1	15	11	10	13	11	13	9	6	16	7	63.5	62.3	9	13	8	12	–
O=C1O[C@H]([C@@H](O)CO)C(O)=C1O	–	–	–	–	–	–	–	–	–	–	96.9	95.4	–	–	–	–	–
Cc1ccc(NS(=O)(=O)Cc2nnc(-c3ccc(C)cc3)o2)cc1	16	12	10	14	10	15	8	7	12	7	54.3	58.1	9	12	9	10	–
O=C(N[C@H](CO)[C@H](O)c1ccc([N+](=O)[O-])cc1)C(Cl)Cl [CHLORAMPHENICOL]	–	–	35	–	44	–	42	42	–	37	–	–	38	41	45	–	MIC [19]: 6.25 µg/mL (≈ 19.3 µM); MIC [20]: 6.25 µg/mL (≈ 19.3 µM); MIC [21]: 12.5 µg/mL (≈ 38.7 µM); MIC [23]: 12.5 µg/mL (≈ 38.7 µM)
O=S(=O)(Cc1nnc(-c2ccccc2)s1)Nc1ccccc1	25	22	19	24	20	24	17	15	21	14	25.4	27.8	18	22	16	19	–
CC(=O)N1CCN(c2ccc(OCC3COC(Cn4ccnc4)(c4ccc(Cl)cc4Cl)O3)cc2)CC1 (centres undefined) [KETOCONAZOLE]	44	38	–	41	–	42	–	–	39	–	–	–	–	–	–	36	MIC [17]: 6.25 µg/mL (≈ 11.8 µM); MIC [18]: 6.25 µg/mL (≈ 11.8 µM); MIC [22]: 12.5 µg/mL (≈ 23.5 µM)
Cc1ccc(NS(=O)(=O)Cc2nnc(-c3ccc(C)cc3)s2)cc1	24	19	20	21	24	22	19	13	18	18	29.4	32.3	22	23	15	17	–
O=S(=O)(Cc1nnc(CS(=O)(=O)c2ccccc2)o1)Nc1ccccc1	20	13	13	16	15	16	12	12	17	11	66.8	64.7	12	14	14	14	–
